Sampled rows, rich in hits. Any-hit rate of the full collection: about 2.3%.
SIAE inh – human SIAE inhibitors, primary screen, biochemical, fluorescence polarization, FP-Rh probe, 1536-well HTS; SIAE FP-Rh probe binding; inhibition, % at 9.66 µM; 0.69% of 370,000 active; AID 1053197, 2014;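 active = inhibition above a cutoff: mean of compounds within the control limits plus 3 SD of those, cut at about 17% in these data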;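 note: 0% = plate median of compound wells and 100% = probe without SIAE protein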
pPAFAH inh – pPAFAH enzyme inhibitors, primary screen, biochemical, fluorescence polarization, human | Platelet-activating factor acetylhydrolase (Homo sapiens), Q13093 | recombinant pPAFAH, FP-rhodamine probe fluorescence polarization | inhibition, % at 3.39 µM | 1.5% of 330,000 active;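 active = inhibition above the mean inhibition across the screen plus 3 SD, cut at about 25% in these data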;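 note: inhibitors block binding of the rhodamine activity-based probe so polarization drops; 0% = enzyme with DMSO and 100% = wells lacking pPAFAH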
Target sequence (Q13093 whole entry, looked up): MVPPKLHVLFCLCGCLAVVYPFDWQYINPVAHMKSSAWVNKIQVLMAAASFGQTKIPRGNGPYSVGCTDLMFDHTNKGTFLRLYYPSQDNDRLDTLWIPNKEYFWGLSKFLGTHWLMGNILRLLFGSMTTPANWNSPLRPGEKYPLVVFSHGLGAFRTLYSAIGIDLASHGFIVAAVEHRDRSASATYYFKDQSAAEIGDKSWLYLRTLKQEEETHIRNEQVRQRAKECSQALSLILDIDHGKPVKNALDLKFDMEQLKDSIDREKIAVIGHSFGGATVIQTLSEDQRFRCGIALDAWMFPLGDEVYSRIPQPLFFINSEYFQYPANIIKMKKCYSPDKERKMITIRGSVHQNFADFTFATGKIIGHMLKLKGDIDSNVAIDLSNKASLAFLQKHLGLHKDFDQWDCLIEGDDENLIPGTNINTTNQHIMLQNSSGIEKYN
HTRA1 inhibitor – HTRA1 serine protease inhibitors, primary screen, biochemical, fluorescence polarization, HTS; Q92743; recombinant HTRA1, FP-rhodamine activity-based probe; inhibition, % at 5.96 µM; 0.5% of 340,000 active; in the data active = inhibition above about 36%;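 note: 0% = enzyme with DMSO and 100% = wells lacking enzyme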
TCR CD3 inh – inhibitors of human TCR-CD3 interaction, primary screen, biochemical, fluorescence, TAMRA-labeled TCR probe. T-cell receptor (TCR). inhibition, % at 9.4 µM. 0.37% of 360,000 active. AID 651800, 2012; in the data active = inhibition above about 19%;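 note: recombinant mutant TCR 2C K166C tagged with TAMRA read by polarization; 0% = receptor in buffer alone and 100% = receptor with positive control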
mABHD4 FP – ABHD4 inhibitors, primary screen, biochemical, fluorescence polarization, mouse; inhibition, % at 8.92 µM; purified mABHD4, FP-Rh probe fluorescence polarization; AID 720543, 2013; 0.54% of 370,000 active; (Lyso)-N-acylphosphatidylethanolamine lipase (Mus musculus), Q8VD66;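 active = inhibition exceeding the mean over every tested compound plus 3 SD, cut at about 30% in these data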;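 note: 0% = plate median of compound wells and 100% = S159A mutant with DMSO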
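system = mouse ABHD4 enzyme, wild type | medium = HEPES pH 7.0, NaCl, Pluronic buffer | also added = FP-Rh probe | incubation = Enzyme–compound pre-incubation 45 min, then probe 60 min, both 25 °C | technique = fluorescence polarization, excitation 525 nm, emission 598 nm, BODIPY TMR filters | controls = S159A mutant high control, sample median low control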
mABHD4 conf – ABHD4 inhibitors, retest, confirmation, biochemical, fluorescence polarization, mouse | shares compounds with mABHD4 FP | purified mABHD4, FP-Rh probe fluorescence polarization | inhibition, % at 8.92 µM | 55% of 1,800 active;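 active = mean inhibition across replicates above the hit cutoff set in the primary screen, cut at about 30% in these data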;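 note: 0% = wild-type ABHD4 with DMSO and 100% = catalytically dead S159A mutant with DMSO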
SIAE inh conf – human SIAE inhibitors, retest, confirmation, biochemical, fluorescence polarization, FP-Rh probe, triplicate; shares compounds with SIAE inh; SIAE FP-Rh activity-based probe; inhibition, % at 9.66 µM; 13% of 2,300 active; AID 1117263, 2014;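 active = mean inhibition of the replicates above the hit cutoff set in the primary screen, cut at about 17% in these data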;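 note: 0% = SIAE with DMSO and probe and 100% = probe without SIAE; inhibitors lower polarization as more probe stays unbound to SIAE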
An asterisk follows results filed as active; ! = a repeat was not active.

Results for COc1ccccc1-n1c(=O)c2c3c(sc2n2c(=S)[nH]nc12)CCC3 ?
SIAE inh: 18*; pPAFAH inh: 2; HTRA1 inhibitor: -3; TCR CD3 inh: -1; mABHD4 FP: 34*; mABHD4 conf: 29; SIAE inh conf: 4

Results for C=C(C)C(=O)Oc1ccc(N=Nc2ccc(C)cc2)ccc1=O ?
SIAE inh: 18*; TCR CD3 inh: 9; mABHD4 FP: 50*; mABHD4 conf: 59*; SIAE inh conf: 6

Results for CCCSC1=N/C(=C\c2ccsc2)C(=O)S1 ?
SIAE inh: -4; pPAFAH inh: -6; HTRA1 inhibitor: -8; TCR CD3 inh: 10; mABHD4 FP: 4

What do the screens show for `CCOC(=O)c1c(C(=O)OCC)c(C)n(CCc2ccccc2)c1C`?
SIAE inh: 31*; pPAFAH inh: 3; HTRA1 inhibitor: 1; TCR CD3 inh: 3; mABHD4 FP: 0; SIAE inh conf: 20*

What do the screens show for `CCC(=O)Nc1ccc(NCc2cccs2)cc1`?
SIAE inh: 0; pPAFAH inh: 2; HTRA1 inhibitor: 8; TCR CD3 inh: 4; mABHD4 FP: 9

How did Cc1cc(Nc2ccccc2C(=O)O)nc2nc3ccccc3c(=O)n12 do in these assays?
SIAE inh: 23*; pPAFAH inh: -2; HTRA1 inhibitor: -2; TCR CD3 inh: 4; mABHD4 FP: -2; SIAE inh conf: -4

How did Cn1c(CNc2ccc(Cl)cc2)nc2ccccc21 do in these assays?
SIAE inh: -6; pPAFAH inh: 1; HTRA1 inhibitor: -4; TCR CD3 inh: 5; mABHD4 FP: -3

How did CC(C(=O)Nc1c2c(cc3c1CCC3)CCC2)N1CCCC1 (stereo not drawn) do in these assays?
SIAE inh: 20*; pPAFAH inh: 1; HTRA1 inhibitor: 2; TCR CD3 inh: 1; mABHD4 FP: -3; SIAE inh conf: -7

Results for Nc1ccn([C@@H]2O[C@H](C(=O)N[C@H](Cc3ccccc3)C(=O)N3CCN(C(=O)N4CCCCC4)CC3)[C@@H](O)[C@H]2O)c(=O)n1 ?
SIAE inh: 23*; TCR CD3 inh: -3; mABHD4 FP: 4; SIAE inh conf: 18*

Results for Nc1cccc(C2=Nc3cccc4cccc(c34)N2)c1 ?
SIAE inh: 45*; pPAFAH inh: -3; HTRA1 inhibitor: -3; TCR CD3 inh: 0; mABHD4 FP: -4; SIAE inh conf: 4

How did Cc1nc(C)c(-c2csc(Nc3cccc(O)c3)n2)s1 do in these assays?
SIAE inh: 1; pPAFAH inh: 15; HTRA1 inhibitor: -2; TCR CD3 inh: -4; mABHD4 FP: 12

What do the screens show for `O=c1c(O[C@H]2O[C@@H](CO)[C@H](O)[C@@H](O)[C@@H]2O)c(-c2ccc(O)cc2)oc2cc(O)cc(O)c12`?
SIAE inh: -1; pPAFAH inh: -3; HTRA1 inhibitor: 13; TCR CD3 inh: -8; mABHD4 FP: -8

How did N#Cc1ccccc1NCC(=O)N1CCN(S(=O)(=O)c2ccccc2)CC1 do in these assays?
SIAE inh: 17*; pPAFAH inh: 6; HTRA1 inhibitor: -4; TCR CD3 inh: 4; mABHD4 FP: 2; SIAE inh conf: 0

What do the screens show for `S=C(NCC1CCCO1)Nc1ccc(Cl)cc1` (stereo not drawn)?
SIAE inh: -4; pPAFAH inh: -1; HTRA1 inhibitor: 0; TCR CD3 inh: -2; mABHD4 FP: -3

What do the screens show for `CCN1CCN(Cc2nc3ccc([N+](=O)[O-])cc3c(=O)n2-c2ccc(OC)cc2OC)CC1`?
SIAE inh: 19*; pPAFAH inh: 2; HTRA1 inhibitor: -2; TCR CD3 inh: -10; mABHD4 FP: 0; SIAE inh conf: 0

How did Cc1ccc(Cl)cc1NC(=O)CN1C(=O)NC2(CCCCCC2)C1=O do in these assays?
SIAE inh: 45*; pPAFAH inh: -3; HTRA1 inhibitor: -7; TCR CD3 inh: 19; mABHD4 FP: 8; SIAE inh conf: 2

Results for Cc1c(NC(=O)c2ccc(NS(=O)(=O)c3ccccc3)cc2)c(=O)n(-c2ccccc2)n1C ?
SIAE inh: 0; pPAFAH inh: 8; HTRA1 inhibitor: -1; TCR CD3 inh: 6; mABHD4 FP: -2

How did C#CCNC(=O)C[C@H]1C[C@@]2(C(=O)OC)C(=C[C@H](COCc3ccccc3)O[C@@H]2C)N(CCc2ccc(OC)c(OC)c2)C1=O do in these assays?
SIAE inh: -2; mABHD4 FP: 2

How did NC(=O)c1c(NC(=O)c2ccco2)sc2c1CCC2 do in these assays?
SIAE inh: -5; pPAFAH inh: 7; HTRA1 inhibitor: 1; TCR CD3 inh: -5; mABHD4 FP: 2

Results for Oc1c(C=C2N=c3ccccc3=N2)sc(=S)n1-c1ccc(F)cc1 ?
SIAE inh: 18*!; pPAFAH inh: 3; HTRA1 inhibitor: 0; TCR CD3 inh: 2; mABHD4 FP: -4; SIAE inh conf: 0

What do the screens show for `Cc1cc(Nc2ccccc2)n(-c2ccc(C(=O)O)cc2)n1`?
SIAE inh: 23*; pPAFAH inh: 4; HTRA1 inhibitor: 6; TCR CD3 inh: 4; mABHD4 FP: -3; SIAE inh conf: -4

What do the screens show for `Nc1[nH]c(C(=O)c2ccccc2)c(-c2ccc(Cl)cc2Cl)c1C(=O)NCCc1c[nH]c2ccccc12`?
SIAE inh: 19*; TCR CD3 inh: 4; mABHD4 FP: 33*; mABHD4 conf: 26; SIAE inh conf: 15

How did O=C(CN[C@@H](Cc1c[nH]c2ccccc12)C(=O)NCCc1c[nH]c2ccccc12)NC1CCCCC1 do in these assays?
SIAE inh: 7; mABHD4 FP: 9

What do the screens show for `O=C(O)[C@H](Cc1ccccc1)NC(=O)[C@H]1O[C@@H](n2ccc(=O)[nH]c2=O)[C@H](O)[C@@H]1O`?
SIAE inh: -2; TCR CD3 inh: 4; mABHD4 FP: -4

How did Cc1nn(-c2cccc(Cl)c2)c2c1C(c1ccncc1)C(C#N)=C(N)O2 (stereo not drawn) do in these assays?
SIAE inh: 20*; pPAFAH inh: 17; HTRA1 inhibitor: 31; TCR CD3 inh: -6; mABHD4 FP: 48*; mABHD4 conf: 50*; SIAE inh conf: 8

Assay outcomes from PubChem BioAssay.
